Experimental data published in ChEMBL document CHEMBL1123779, “Modifications of primaquine as antimalarials. 4. 5-Alkoxy derivatives of primaquine” (J Med Chem, 1987).

Experiments:
Plasmodium cynomolgi [1] = assay: Cures in Plasmodium cynomolgi infected Rhesus monkeys (Macaca mulatta) on 0.316 mg/kg/day after 7 days; cures 2 of 2; type: functional
Plasmodium cynomolgi [2] = assay: Cures in Plasmodium cynomolgi infected Rhesus monkeys (Macaca mulatta) on 1 mg/kg/day after 7 days; cured 3 of 3; type: functional
Plasmodium cynomolgi [3] = assay: Cures in Plasmodium cynomolgi infected Rhesus monkeys (Macaca mulatta) on 10.0 mg/kg/day after 7 days; cured 1 of 1; type: functional
Plasmodium cynomolgi [4] = assay: Cures in Plasmodium cynomolgi infected Rhesus monkeys (Macaca mulatta) on 0.1 mg/kg/day after 7 days (x7); cured 0 of 2; type: functional
Mus musculus [5] = assay: Suppressive blood schizonticidal antimalarial activity evaluated in the trophozoite-induced Plasmodium berghei infection in mice (Mus musculus) at a dose 320 mg/kg given as no. of toxic deaths; type: functional
In short: (§1)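 Rane Laboratory mouse test with blood-induced P. berghei infection, five mice per group. Toxic deaths are deaths occurring before the 6th day postinfection.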

Plasmodium berghei [6] = assay: (§2) Suppressive blood schizonticidal antimalarial activity evaluated in the trophozoite-induced Plasmodium berghei infection in mice (Mus musculus) at a dose 640 mg/kg given as number of toxic deaths; type: toxicity, organism-based; set-up: dose 640 mg/kg; details: in vivo; in short: as §1
Mus musculus [7] = assay: (§3) Suppressive blood schizonticidal antimalarial activity evaluated in the trophozoite-induced Plasmodium berghei infection in mice (Mus musculus) at a dose 80 mg/kg; type: ADME, organism-based; set-up: dose 80 mg/kg; details: in vivo
In short: (§4)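 Run at the Rane Laboratory in mice infected with blood-induced P. berghei, five animals per group. Activity is the increase in mean survival time over untreated infected controls. A compound counts as active when treated-group MST is more than twice the control MST. Cures are mice surviving at 60 days postinfection.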

Plasmodium berghei [8] = assay: Blood schizonticidal antimalarial activity in the trophozoite-induced Plasmodium berghei infection in mice (Mus musculus) at 20 mg/kg; type: functional; set-up: unit not given beside the values; in short: as §4
Mus musculus [9] = assay: Suppressive blood schizonticidal antimalarial activity evaluated in the trophozoite-induced Plasmodium berghei infection in mice (Mus musculus) at a dose 10 mg/kg; type: functional; in short: as §4
Mus musculus [10] = assay: Suppressive blood schizonticidal antimalarial activity evaluated in the trophozoite-induced Plasmodium berghei infection in mice (Mus musculus) at a dose 40 mg/kg; type: functional; set-up: unit not given beside the values; in short: as §4
Mus musculus [11] = assay: (§5) Suppressive blood schizonticidal antimalarial activity evaluated in the trophozoite-induced Plasmodium berghei infection in mice (Mus musculus) at a dose 160 mg/kg; type: ADME, organism-based; set-up: dose 160 mg/kg; details: in vivo; in short: as §4
Plasmodium cynomolgi [12] = assay: Cures in Plasmodium cynomolgi infected Rhesus monkeys (Macaca mulatta) on 0.316 mg/kg/day after 7 days; cured 0 of 2; type: functional
Plasmodium cynomolgi [13] = assay: Cures in Plasmodium cynomolgi infected Rhesus monkeys (Macaca mulatta) on 1 mg/kg/day after 7 days; cured 0 of 2; type: functional
Plasmodium cynomolgi [14] = assay: Cures in Plasmodium cynomolgi infected Rhesus monkeys (Macaca mulatta) on 10.0 mg/kg/day after 7 days; cured 2 of 2; type: functional
Mus musculus [15] = assay: Suppressive blood schizonticidal antimalarial activity evaluated in the trophozoite-induced Plasmodium berghei infection in mice (Mus musculus) at a dose 640 mg/kg given as no. of cures; type: functional
In short: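 Run at the Rane Laboratory with blood-induced P. berghei infections in mice, five animals per group. A cure is a mouse surviving to 60 days postinfection. Deaths before day 6 are recorded separately as toxic deaths. Activity is scored from the increase in mean survival time over untreated controls, and counts as active when treated MST is more than twice control MST.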

Mus musculus [16] = assay: Suppressive blood schizonticidal antimalarial activity evaluated in the trophozoite-induced Plasmodium berghei infection in mice (Mus musculus) at a dose 320 mg/kg; type: functional; in short: as §4
Mus musculus [17] = assay: as §5; type: functional; in short: as §4
Mus musculus [18] = assay: as §3; type: functional; set-up: unit not given beside the values; in short: as §4
Plasmodium cynomolgi [19] = assay: Cures in Plasmodium cynomolgi infected Rhesus monkeys (Macaca mulatta) on 0.316 mg/kg/day after 7 days; cured 1 of 2; type: functional
Plasmodium cynomolgi [20] = assay: Cures in Plasmodium cynomolgi infected Rhesus monkeys (Macaca mulatta) on 1 mg/kg/day after 7 days; cured 1 of 1; type: functional
Mus musculus [21] = assay: as §2; type: ADME, organism-based; set-up: dose 640 mg/kg; details: in vivo; in short: as §1
Mus musculus [22] = assay: Suppressive blood schizonticidal antimalarial activity evaluated in the trophozoite-induced Plasmodium berghei infection in mice (Mus musculus) at a dose 160 mg/kg given as no. of toxic deaths; type: functional; in short: as §1

## CCCOc1c(OC)cc(NC(C)CCCN)c2ncccc12 (stereo not given)
Plasmodium cynomolgi [1]
  Cures/no. of animals: 2
Plasmodium cynomolgi [2]
  Cures/no. of animals: 3
Plasmodium cynomolgi [3]
  Cures/no. of animals: 1
Plasmodium cynomolgi [4]
  Cures/no. of animals: 0
Mus musculus [5]
  Toxic deaths: 5
Plasmodium berghei [6]
  Toxic deaths: 5
Mus musculus [7]
  Toxic deaths: 1
Plasmodium berghei [8]
  Delta MST: 4.5
Mus musculus [9]
  Delta MST: 3.7
Mus musculus [10]
  Delta MST: 8.3
Mus musculus [11]
  Toxic deaths: 5

## COc1cc(NC(C)CCCN)c2nccc(C)c2c1 (stereo not given)
Plasmodium cynomolgi [12]
  Cures/no. of animals: 0
Plasmodium cynomolgi [13]
  Cures/no. of animals: 2
Plasmodium cynomolgi [14]
  Cures/no. of animals: 2
Mus musculus [15]
  Cures: 3
Plasmodium berghei [8]
  Delta MST: 3.1
Mus musculus [16]
  Delta MST: 10
Mus musculus [17]
  Delta MST: 9
Mus musculus [10]
  Delta MST: 4.9
Mus musculus [18]
  Delta MST: 5.5

## CCCCCOc1c(OC)cc(NC(C)CCCN)c2ncccc12 (stereo not given)
Plasmodium cynomolgi [19]
  Cures/no. of animals: 1
Plasmodium cynomolgi [20]
  Cures/no. of animals: 1
Plasmodium cynomolgi [4]
  Cures/no. of animals: 0
Mus musculus [21]
  Toxic deaths: 2
Mus musculus [22]
  Toxic deaths: 4
Mus musculus [5]
  Toxic deaths: 5
Plasmodium berghei [8]
  Delta MST: 4.7
Mus musculus [9]
  Delta MST: 4.3
Mus musculus [10]
  Delta MST: 6.1
Mus musculus [18]
  Delta MST: 4.7
